From ChEMBL document CHEMBL1649446, “Comparative antipneumococcal activities of sulopenem and other drugs” (2009) come the findings set out here.

≈ marks a conversion by molar mass, not a printed value.

Common to all, as to format: functional
In experiment [1] the test system is Streptococcus pneumoniae. Briefly: Antimicrobial activity against penicillin-susceptible Streptococcus pneumoniae by agar dilution method. (Agar dilution tests growth on a series of plates holding different concentrations.)
For experiment [2], the system named is Streptococcus pneumoniae. Briefly: Antimicrobial activity against penicillin-intermediate Streptococcus pneumoniae by agar dilution method.
In experiment [3] the test system is Streptococcus pneumoniae. Briefly: Antimicrobial activity against penicillin-resistant Streptococcus pneumoniae by agar dilution method. An outline of the steps:
(§1)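 Agar dilution MIC on Mueller-Hinton agar with 5% sheep blood, inocula 10^4 CFU/spot; amoxicillin-clavulanate combined 1:2; S. pneumoniae ATCC 49619 quality control each run.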

Experiment [4] relates to Streptococcus pneumoniae. As to the kind of experiment: Antimicrobial activity against Streptococcus pneumoniae 1 by time-kill analysis. An outline of the steps: (§2)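 Time-kill in cation-adjusted Mueller-Hinton broth with 5% lysed horse blood; inocula 5 × 105 to 5 × 10^6 CFU/ml; drugs at MIC, 2× and 4× MIC; 35°C shaking water bath; viable counts at 0, 3, 6, 12 and 24 h. Bactericidal if ≥3 log10 CFU/ml (99.9%) reduction from original inoculum; 90% and 99% killing also scored.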

In experiment [5] the test system is Streptococcus pneumoniae. Briefly: Antimicrobial activity against Streptococcus pneumoniae 2 by time-kill analysis. An outline of the steps: (§3)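 Time-kill in cation-adjusted Mueller-Hinton broth with 5% lysed horse blood; inocula 5 × 105 to 5 × 10^6 CFU/ml; drugs at MIC, 2× and 4× MIC; 35°C shaking water bath; viable counts at 0, 3, 6, 12, 24 h. Bactericidal = ≥3 log10 CFU/ml (99.9%) drop from original inoculum; 90%/99%/99.9% killing scored per strain.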

In experiment [6] the test system is Streptococcus pneumoniae. Briefly: Antimicrobial activity against Streptococcus pneumoniae 3 by time-kill analysis. An outline of the steps: as §3
Experiment [7] relates to Streptococcus pneumoniae. As to the kind of experiment: Antimicrobial activity against Streptococcus pneumoniae 4 by time-kill analysis. In a few lines:
as §3

Experiment [8] has as its system Streptococcus pneumoniae. Briefly: Antimicrobial activity against Streptococcus pneumoniae 5 by time-kill analysis. An outline of the steps: as §2
In experiment [9] the test system is Streptococcus pneumoniae. Briefly: Antimicrobial activity against Streptococcus pneumoniae 6 by time-kill analysis. In a few lines: as §3
The subject of experiment [10] is Streptococcus pneumoniae. As to the kind of experiment: Antimicrobial activity against Streptococcus pneumoniae 7 by time-kill analysis. An outline of the steps: as §3
The test system of experiment [11] is Streptococcus pneumoniae. As to the kind of experiment: Antimicrobial activity against Streptococcus pneumoniae 8 by time-kill analysis. An outline of the steps:
as §3

The test system of experiment [12] is Streptococcus pneumoniae. Briefly: Antimicrobial activity against Streptococcus pneumoniae 9 by time-kill analysis. In a few lines:
as §2

The subject of experiment [13] is Streptococcus pneumoniae. As to the kind of experiment: Antimicrobial activity against Streptococcus pneumoniae 10 by time-kill analysis. In a few lines: as §3
Experiment [14] has as its system Streptococcus pneumoniae. Briefly: Antimicrobial activity against Streptococcus pneumoniae 11 by time-kill analysis. An outline of the steps: as §3
In experiment [15] the test system is Streptococcus pneumoniae. As to the kind of experiment: Antimicrobial activity against Streptococcus pneumoniae 12 by time-kill analysis. In a few lines:
as §3

Experiment [16] has as its system Streptococcus pneumoniae. Briefly: Antimicrobial activity against Streptococcus pneumoniae isolate 24 by agar dilution method.
For experiment [17], the system named is Streptococcus pneumoniae. As to the kind of experiment: Antimicrobial activity against Streptococcus pneumoniae isolate 33 by agar dilution method. In a few lines: as §1
The subject of experiment [18] is Streptococcus pneumoniae. Briefly: Antimicrobial activity against Streptococcus pneumoniae isolate 37 by agar dilution method. An outline of the steps: as §1
The subject of experiment [19] is Streptococcus pneumoniae. Briefly: Antimicrobial activity against Streptococcus pneumoniae isolate 1055 by agar dilution method.
Experiment [20] relates to Streptococcus pneumoniae. Briefly: Antimicrobial activity against Streptococcus pneumoniae isolate 1146 by agar dilution method. In a few lines: as §1
The test system of experiment [21] is Streptococcus pneumoniae. As to the kind of experiment: Antimicrobial activity against Streptococcus pneumoniae isolate 1147 by agar dilution method. An outline of the steps: as §1
Experiment [22] has as its system Streptococcus pneumoniae. Briefly: Antimicrobial activity against Streptococcus pneumoniae isolate 1384 by agar dilution method. In a few lines: as §1
The test system of experiment [23] is Streptococcus pneumoniae. Briefly: Antimicrobial activity against Streptococcus pneumoniae isolate 1394 by agar dilution method.
Experiment [24] deals with Streptococcus pneumoniae. Briefly: Antimicrobial activity against Streptococcus pneumoniae isolate 1397 by agar dilution method. In a few lines:
as §1

In experiment [25] the test system is Streptococcus pneumoniae. Briefly: Antimicrobial activity against Streptococcus pneumoniae isolate 1424 by agar dilution method. In a few lines:
as §1

Experiment [26] concerns Streptococcus pneumoniae. Briefly: Antimicrobial activity against Streptococcus pneumoniae isolate 1564 by agar dilution method.
The test system of experiment [27] is Streptococcus pneumoniae. Briefly: Antimicrobial activity against Streptococcus pneumoniae isolate 2617 by agar dilution method. In a few lines:
as §1

Experiment [28] has as its system Streptococcus pneumoniae. Briefly: Antimicrobial activity against Streptococcus pneumoniae isolate 2686 by agar dilution method. In a few lines:
as §1

Experiment [29] has as its system Streptococcus pneumoniae. As to the kind of experiment: Antimicrobial activity against Streptococcus pneumoniae isolate 2688 by agar dilution method. An outline of the steps: as §1
The subject of experiment [30] is Streptococcus pneumoniae. As to the kind of experiment: Antimicrobial activity against Streptococcus pneumoniae isolate 2874 by agar dilution method. An outline of the steps: as §1
The test system of experiment [31] is Streptococcus pneumoniae. As to the kind of experiment: Antimicrobial activity against Streptococcus pneumoniae isolate 2880 by agar dilution method. In a few lines: as §1
In experiment [32] the test system is Streptococcus pneumoniae. As to the kind of experiment: Antimicrobial activity against Streptococcus pneumoniae isolate 3260 by agar dilution method.
Experiment [33] relates to Streptococcus pneumoniae. Briefly: Antimicrobial activity against Streptococcus pneumoniae isolate 3263 by agar dilution method.
Experiment [34] has as its system Streptococcus pneumoniae. As to the kind of experiment: Antimicrobial activity against Streptococcus pneumoniae isolate 3275 by agar dilution method. In a few lines: as §1
Experiment [35] relates to Streptococcus pneumoniae. Briefly: Antimicrobial activity against Streptococcus pneumoniae isolate 3282 by agar dilution method.
The test system of experiment [36] is Streptococcus pneumoniae. Briefly: Antimicrobial activity against Streptococcus pneumoniae isolate 3346 by agar dilution method.
Experiment [37] deals with Streptococcus pneumoniae. Briefly: Antimicrobial activity against Streptococcus pneumoniae isolate 3374 by agar dilution method. An outline of the steps:
as §1

Experiment [38] deals with Streptococcus pneumoniae. Briefly: Antimicrobial activity against Streptococcus pneumoniae isolate 3412 by agar dilution method. In a few lines:
as §1

Experiment [39] relates to Streptococcus pneumoniae. Briefly: Antimicrobial activity against Streptococcus pneumoniae isolate 3455 by agar dilution method.
For experiment [40], the system named is Streptococcus pneumoniae. As to the kind of experiment: Antimicrobial activity against Streptococcus pneumoniae isolate 3458 by agar dilution method.
Experiment [41] has as its system Streptococcus pneumoniae. As to the kind of experiment: Antimicrobial activity against Streptococcus pneumoniae isolate 3481 by agar dilution method. In a few lines:
as §1

Experiment [42] relates to Streptococcus pneumoniae. As to the kind of experiment: Antimicrobial activity against Streptococcus pneumoniae isolate 3587 by agar dilution method.
Experiment [43] has as its system Streptococcus pneumoniae. Briefly: Antimicrobial activity against Streptococcus pneumoniae isolate 3681 by agar dilution method. In a few lines:
as §1

In experiment [44] the test system is Streptococcus pneumoniae. As to the kind of experiment: Antimicrobial activity against Streptococcus pneumoniae isolate 3791 by agar dilution method. An outline of the steps:
as §1

Experiment [45] deals with Streptococcus pneumoniae. As to the kind of experiment: Antimicrobial activity against Streptococcus pneumoniae isolate 4747 by agar dilution method. An outline of the steps: as §1
The subject of experiment [46] is Streptococcus pneumoniae. Briefly: Antimicrobial activity against Streptococcus pneumoniae isolate 4755 by agar dilution method. An outline of the steps:
as §1

Experiment [47] has as its system Streptococcus pneumoniae. As to the kind of experiment: Antimicrobial activity against Streptococcus pneumoniae 19A by agar dilution method. In a few lines:
as §1

As a reminder, the MIC50 is an inhibitory concentration at the 50% level, which refers to growth in some studies and to a panel of isolates in others. What is called MIC90 is an inhibitory concentration at the 90% level, which refers to growth in some studies and to a panel of isolates in others. A higher MIC90 goes with lower susceptibility. In general, MIC refers to the lowest concentration that inhibits growth of the organism. For `C=CC1=C(C(=O)O)N2C(=O)[C@@H](NC(=O)/C(=N\O)c3csc(N)n3)[C@H]2SC1` [CEFDINIR], the MIC50 in the experiment with Streptococcus pneumoniae [1] was 0.06 µg/mL (≈ 0.152 µM); in the experiment with Streptococcus pneumoniae [2] it was 0.5 µg/mL (≈ 1.26 µM); in the experiment with Streptococcus pneumoniae [3], 8 µg/mL (≈ 20.2 µM). Besides, the MIC90 in the experiment with Streptococcus pneumoniae [1] was 0.125 µg/mL (≈ 0.316 µM); against Streptococcus pneumoniae [2] it was 4 µg/mL (≈ 10.1 µM); with Streptococcus pneumoniae [3], 8 µg/mL (≈ 20.2 µM). Moreover, the MIC was 0.12 µg/mL (≈ 0.303 µM) in the experiment on Streptococcus pneumoniae [4]; 0.06 µg/mL (≈ 0.152 µM) with Streptococcus pneumoniae [5]; 0.5 µg/mL (≈ 1.26 µM) in the experiment with Streptococcus pneumoniae [6]; 16 µg/mL (≈ 40.5 µM) against Streptococcus pneumoniae [7]; 8 µg/mL (≈ 20.2 µM) against Streptococcus pneumoniae [8]; 1 µg/mL (≈ 2.53 µM) against Streptococcus pneumoniae [9]. Moreover, the MIC in the experiment with Streptococcus pneumoniae [10] stood at 4 µg/mL (≈ 10.1 µM); in the experiment on Streptococcus pneumoniae [11], 16 µg/mL (≈ 40.5 µM); in the experiment on Streptococcus pneumoniae [12], 1 µg/mL (≈ 2.53 µM); against Streptococcus pneumoniae [13], 0.25 µg/mL (≈ 0.632 µM); against Streptococcus pneumoniae [14], 4 µg/mL (≈ 10.1 µM); in the experiment with Streptococcus pneumoniae [15], 4 µg/mL (≈ 10.1 µM). Also, the MIC stood at 4 µg/mL (≈ 10.1 µM) against Streptococcus pneumoniae [16]; 8 µg/mL (≈ 20.2 µM) in the experiment on Streptococcus pneumoniae [17]; 4 µg/mL (≈ 10.1 µM) with Streptococcus pneumoniae [18]; 8 µg/mL (≈ 20.2 µM) against Streptococcus pneumoniae [19]; 8 µg/mL (≈ 20.2 µM) with Streptococcus pneumoniae [20]; 8 µg/mL (≈ 20.2 µM) in the experiment on Streptococcus pneumoniae [21]. The MIC was 8 µg/mL (≈ 20.2 µM) with Streptococcus pneumoniae [22]; 8 µg/mL (≈ 20.2 µM) in the experiment with Streptococcus pneumoniae [23]; 4 µg/mL (≈ 10.1 µM) against Streptococcus pneumoniae [24]; 8 µg/mL (≈ 20.2 µM) in the experiment with Streptococcus pneumoniae [25]; 32 µg/mL (≈ 80.9 µM) in the experiment with Streptococcus pneumoniae [26]; 4 µg/mL (≈ 10.1 µM) in the experiment on Streptococcus pneumoniae [27]. For the same compound, the MIC in the experiment on Streptococcus pneumoniae [28] stood at 8 µg/mL (≈ 20.2 µM); against Streptococcus pneumoniae [29], 16 µg/mL (≈ 40.5 µM); in the experiment with Streptococcus pneumoniae [30], 8 µg/mL (≈ 20.2 µM); in the experiment with Streptococcus pneumoniae [31] it was 4 µg/mL (≈ 10.1 µM); in the experiment on Streptococcus pneumoniae [32], 8 µg/mL (≈ 20.2 µM); in the experiment with Streptococcus pneumoniae [33], 8 µg/mL (≈ 20.2 µM). The minimum inhibitory concentration (MIC) with Streptococcus pneumoniae [34] worked out at 2 µg/mL (≈ 5.06 µM); with Streptococcus pneumoniae [35], 8 µg/mL (≈ 20.2 µM); against Streptococcus pneumoniae [36], 8 µg/mL (≈ 20.2 µM); in the experiment on Streptococcus pneumoniae [37], 4 µg/mL (≈ 10.1 µM); against Streptococcus pneumoniae [38], 4 µg/mL (≈ 10.1 µM); against Streptococcus pneumoniae [39] it was 8 µg/mL (≈ 20.2 µM). Besides, the MIC against Streptococcus pneumoniae [40] was 8 µg/mL (≈ 20.2 µM); in the experiment with Streptococcus pneumoniae [41], 4 µg/mL (≈ 10.1 µM); in the experiment with Streptococcus pneumoniae [42], 8 µg/mL (≈ 20.2 µM); in the experiment on Streptococcus pneumoniae [43], 8 µg/mL (≈ 20.2 µM); with Streptococcus pneumoniae [44], 8 µg/mL (≈ 20.2 µM); against Streptococcus pneumoniae [45] it was 4 µg/mL (≈ 10.1 µM). In the experiment with Streptococcus pneumoniae [46], the MIC worked out at 4 µg/mL (≈ 10.1 µM).

As for `C[C@H]1COc2c(N3CCN(C)CC3)c(F)cc3c(=O)c(C(=O)O)cn1c23.C[C@H]1COc2c(N3CCN(C)CC3)c(F)cc3c(=O)c(C(=O)O)cn1c23.O` [LEVOFLOXACIN], the MIC50 in the experiment with Streptococcus pneumoniae [1] stood at 1 µg/mL; against Streptococcus pneumoniae [2], 1 µg/mL; in the experiment on Streptococcus pneumoniae [3], 1 µg/mL; against Streptococcus pneumoniae [47] it was 2 µg/mL. In addition, the MIC90 worked out at 16 µg/mL against Streptococcus pneumoniae [1], 2 µg/mL in the experiment on Streptococcus pneumoniae [2], 4 µg/mL in the experiment on Streptococcus pneumoniae [3] and 2 µg/mL with Streptococcus pneumoniae [47].

As to `COc1c(N2C[C@@H]3CCCN[C@@H]3C2)c(F)cc2c(=O)c(C(=O)O)cn(C3CC3)c12` [MOXIFLOXACIN], the minimum inhibitory concentration (MIC) came to 4 µg/mL (≈ 9.96 µM) with Streptococcus pneumoniae [4], 2 µg/mL (≈ 4.98 µM) in the experiment with Streptococcus pneumoniae [7], 4 µg/mL (≈ 9.96 µM) with Streptococcus pneumoniae [19] and 0.25 µg/mL (≈ 0.623 µM) with Streptococcus pneumoniae [26].
